Hits are enriched below; roughly 1.8% of the tested compounds scored in any of these assays.
Runt-CBFb FRET: Runt domain-CBFb interaction inhibition | inhibition, % at 20 µM | Q01196+Q13951 | 220,000 tested, 0.46% active | AID 1496 | Cerulean-Runt/Venus-CBFb FRET ratio 530/480, 1 h;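 active means inhibition over about 50% at 20 µM in the single-dose screen, limit read from the data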;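 further: 0% = DMSO wells and 100% = excess unlabeled CBFb competitor control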
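Assay system: Cerulean-Runt domain / Medium: Tris 50 mM pH 7.5, KCl, K2SO4, 0.01% BSA / Timing: protein complex preformed 1 h, compound exposure 1 h, room temperature, dark / Measured by: FRET, excitation 422 nm, emission at 530 and 480 nm / Evaluation: loss of energy transfer signal / Control set: 5 µM unlabeled CBFb as full-inhibition high control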
Platelet DG rel: modulates dense granule release in human platelets; human platelet-rich plasma, SFLLRN dense granule ATP release, luminescence; inhibition, %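 (compounds screened at 7.5 µM in platelet-rich plasma)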; 300,000 tested, 0.22% active; AID 1663;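 active means mean replicate score, as percent of positive control, at or above 50; inconclusive means mean below 50 but at least one replicate at or above 50; inactive means mean and every replicate below 50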
RanGTP-Imp inh: inhibitors of RanGTP-importin-beta interaction, primary screen, biochemical, FRET, CFP-Ran, YFP-importin-beta, homogeneous; cell-free CFP-Ran/YFP-importin-beta FRET ratio; inhibition, % (test concentration not listed); 300,000 tested, 1.1% active; AID 2216;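 active means more than half of the replicate wells show a fall in the fluorescence ratio signal beyond about 16%, limit read from the data, passing the limit was not always enough; inconclusive means exactly half of the replicate wells pass the set limit; inactive means fewer than half of replicates pass the limit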;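 further: 0% = DMSO wells and 100% = Ran loaded with GDP instead of GTP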
Rce1 inh: blocks yeast Ras-converting enzyme; Q03530; yeast membranes, quenched prenylated peptide cleavage fluorescence; 290,000 tested, 0.27% active; calls only;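 active means fall in fluorescence gain of 50% or more versus controls, with final raw signal at or below 3038400; inconclusive means same 50% fall but final raw signal above 3038400; inactive means fall in fluorescence gain under 50%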;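 further: plate controls were neutral control wells for no effect and wells lacking membranes for full effect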
Target sequence (Q03530 whole entry, looked up): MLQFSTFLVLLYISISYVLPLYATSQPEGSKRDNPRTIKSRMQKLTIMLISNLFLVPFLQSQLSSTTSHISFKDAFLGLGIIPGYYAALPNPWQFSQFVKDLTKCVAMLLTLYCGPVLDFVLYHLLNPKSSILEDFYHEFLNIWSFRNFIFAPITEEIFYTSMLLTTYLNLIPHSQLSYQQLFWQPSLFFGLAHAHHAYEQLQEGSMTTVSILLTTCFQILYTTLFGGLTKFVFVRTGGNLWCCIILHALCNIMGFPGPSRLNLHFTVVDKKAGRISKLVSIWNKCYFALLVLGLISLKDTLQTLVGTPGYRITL
Runt-SMMHC FRET: blocks binding of human RUNX1 Runt domain to CBFb-SMMHC; Q01196+Q13951; Cerulean-Runt/Venus-CBFb-SMMHC FRET ratio 530/480, 1 h; inhibition, % at 20 µM; 220,000 tested, 0.74% active; AID 1434;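 active means mean inhibition across duplicate retests at 20 µM reaching about 50%, limit read from the data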;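 further: 0% = DMSO wells and 100% = wells with excess untagged CBFb-SMMHC; inhibitors lower the FRET ratio by blocking Runt binding to CBFb-SMMHC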
The depositor's hits bear a star; i = inactive; ? = inconclusive; nt = no result shown; + = active, no number.

SMILES | Runt-CBFb FRET | Platelet DG rel | RanGTP-Imp inh | Rce1 inh | Runt-SMMHC FRET
COc1ccccc1N(CC(=O)NCCc1ccccc1)C(=O)CCC(=O)Nc1cc(C)ccn1 | nt | -31 | 2 | i | nt
CCCn1c(O)c(N=NC(=O)CNC(=O)Cc2ccc(OC)cc2)c2ccccc21 | nt | -15 | 3 | + | nt
CCn1c(C)cc2c(c1=O)C(c1ccccc1Br)C(C#N)=C(N)O2 (stereo not given) | 4 | -1 | 48* | i | 9
COc1ccc(-n2nc3c(N)n[nH]c3cc2=O)cc1 | -6 | -12 | -14 | nt | -20
O=C(Nn1c(O)c(C=C2N=c3ccccc3=N2)sc1=S)c1ccc(Cl)cc1 | 8 | -10 | 33* | i | -6
CCOC(=O)N1CCc2c(sc(NC(=O)CCS(=O)(=O)c3ccccc3)c2C(N)=O)C1 | nt | 13 | -3 | i | nt
Cc1oc2c(CN3CCOCC3)c(O)ccc2c(=O)c1-c1ccccc1 | 4 | 3 | -2 | + | 2
C/C(O)=c1/ccc2cccc3nc(C)nc1c23 | -13 | -9 | 54* | i | nt
CCOC(=O)CC(=O)CSc1nc(C)cc(C)c1C#N | 5 | 0 | ? | i | 7
Nc1nc(Cl)cc(NCCc2ccccc2)n1 | 1 | -12 | 5 | i | -1
COc1ccc2cc(C(N)=O)c(=Nc3ccccc3)oc2c1 | nt | 0 | 2 | i | 2
O=[N+]([O-])c1ccc(OCCCCN2CCc3ccccc3C2)cc1 | nt | 2 | 0 | i | nt
CCOC(=O)/C(C#N)=C1\Nc2ccccc2N=C1N(CC(C)C)CC(C)C | 28 | 0 | 30* | i | -19
CC(C)Oc1ccc(CNC(=O)c2ccc3c(c2)N(C)CCS3)cc1 | nt | 57* | 1 | i | nt
Cc1ccc(-c2noc(CN(C(=O)Cc3ccccc3)C(C)C)n2)cc1 | -2 | -4 | -9 | i | -1
Cc1ccc(OCCN2C(=O)C(=O)c3cc(C)ccc32)cc1 | nt | 18 | -1 | + | nt
O=C(NCc1ccco1)c1cc2nc(-c3cccs3)cc(C(F)(F)F)n2n1 | 24 | -4 | 20* | i | 39
COc1ccccc1C(O)P(=O)(OCC(C)C)c1ccc(N(C)C)cc1 (stereo not given) | nt | -3 | -3 | i | nt
CC1=C(C#N)C(=O)OC(C)(C)C1 | 32 | -2 | 72* | i | 78*
COc1ccc(S(=O)(=O)NCc2csc(C)n2)cc1OC | nt | 7 | -5 | i | nt
CCN1CCN(c2ccc(NC(=O)c3cccc(OCc4ccccc4)c3)cc2)CC1 | 3 | -5 | 2 | + | 2
O=C(O)CCC(=O)N1CCN(c2nc(-c3ccccc3Cl)c3cc(Br)ccc3n2)CC1 | 36 | 3 | 31* | i | 85*
C=CCNC(=S)Nc1ccc(C(N)=O)cc1 | 0 | -1 | 4 | i | -5
O=C(c1ccc2nc(-c3ccco3)c(-c3ccco3)nc2c1)N1CCN(c2ccccc2)CC1 | 12 | 2 | 23* | i | -12
O=C(CCCOc1ccc(Cl)cc1Cl)NCCCn1ccnc1 | 2 | 4 | 0 | i | 2
SMILES | Runt-CBFb FRET | Platelet DG rel | RanGTP-Imp inh | Rce1 inh | Runt-SMMHC FRET
CCOC(=O)c1c(NC(=O)/C=C/c2ccc3c(c2)OCO3)sc(C)c1CC | -12 | 54* | ? | i | -28
O=C(CCNC(=O)C1CCN(S(=O)(=O)c2ccccc2)CC1)NCc1ccc(Cl)c(Cl)c1 | nt | 58* | 0 | i | nt
CC(C)OC(=O)CC(=O)CSc1nc2c(cc1C#N)CCCCC2 | 35 | 1 | 26* | i | 71*
Cn1cc(/C=C/C(=O)c2ccccc2)c2ccccc21 | 0 | 5 | 36* | i | 5
O=c1cc(N2CCCCCC2)[nH]c(=O)n1-c1ccccc1Cl | -1 | -1 | nt | i | 1
O=C/C(=C\Nc1ccc(Cl)cn1)c1nc2cc(Cl)ccc2o1 | -19 | 5 | 8 | i | -40
O=C(N/N=C/C1CC=CCC1)c1ccc(O)cc1O (stereo not given) | 3 | 12 | 4 | + | 4
CC(=O)N1CCc2c(sc(NC(=O)CN3C(=O)c4ccccc4C3=O)c2C(N)=O)C1 | 3 | 9 | 8 | i | 0
CC(C)CCC(CC(C)O)C(=O)NNC(=S)Nc1ccccc1 (stereo not given) | 2 | 8 | 0 | nt | 3
COc1ccc(CNCc2cn(-c3cccc(F)c3)nc2-c2ccc(C)o2)cc1 | 6 | 6 | -2 | i | 2
COc1cccc(NC(=O)CN2CCN(C(=O)c3ccco3)CC2)c1 | nt | -4 | 5 | i | nt

Screening data from PubChem BioAssay.
